# Shown are actives, neighbours in structure and some others; about 4.3% of the full set was active somewhere.
# STAT1 activator: activators of IFN-gamma induced STAT1 signaling; NIH 3T3 STAT1-luciferase reporter, luminescence; 100% = IFN-gamma alone, no compound; activation (% of control), % at 5.5 µM; hit rate 2.6% among 200,000;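 active = activation above the screen-wide mean activation plus 3 SD, cut at about 130% in these data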;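 also: raw ratio to IFN-gamma control signal so 100% means no change and 0% no light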
# STAT3 inh: STAT3 signaling inhibition. AID 862. U3A cells, IL-6 STAT3-luciferase reporter, luminescence; host cell line lacks STAT1. inhibition, % at 5.5 µM. hit rate 0.89% among 190,000;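 active = inhibition above the mean inhibition across all screened compounds plus 3 SD, cut at about 44% in these data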;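 also: 0% = DMSO only wells and 100% = 100 µM nifuroxazide control wells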
# STAT1 blocker: reduces IFN-gamma driven STAT1 reporter signal; NIH 3T3 STAT1-luciferase reporter, luminescence; inhibition, % at 5.5 µM; hit rate 0.35% among 200,000; AID 920;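 active = inhibition above a set limit, the mean inhibition across all tested compounds plus 3 SD, cut at about 34% in these data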;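 also: 0% = IFN-gamma with DMSO and 100% = IFN-gamma with 300 µM nifuroxazide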
# STAT3 activator: STAT3 signaling activation; U3A cells, IL-6 STAT3-luciferase reporter, luminescence; 100% = signal with IL-6 EC80 alone; activation (% of control), % at 5.6 µM; hit rate 0.91% among 190,000; AID 871;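 active = activation above the screen-wide mean of compound activation plus 3 SD, cut at about 130% in these data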;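 also: 0% = background luminescence of wells with medium and substrate only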
#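 Material: human STAT1-deficient U3A cells with stable STAT3-luciferase reporter / Probe or stimulus: IL-6 stimulus at 33 ng/mL final / Schedule: 1 h compound pre-exposure, 6 h IL-6 stimulation, 37 °C / Technique: luminescence / Read-out basis: percent of IL-6-only median luminescence / Control set: IL-6-only high control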
# * hit, by the source's call.
SMILES,STAT1 activator,STAT3 inh,STAT1 blocker,STAT3 activator
COc1c(C)cccc1C(=O)Nc1ccc(CN2CCOCC2)cc1,129.8*,-1.8,-32.1,103.1
c1ccc(OCCOc2ncnc3sccc23)cc1,131.2*,3.9,-33.8,98.9
O=C(CN1CCSCC1)c1c[nH]c2ccccc12,87.1,-20.7,14.0,125.4
COc1ccc(OCC(=O)N2CCc3c([nH]c4ccccc34)C2c2ccccn2)cc1 (centres undefined),95.5,16.0,3.4,89.7
O=C(NCCCN1CCOCC1)c1cc(-c2cccs2)on1,119.4,-21.3,-21.1,120.5
O=C(Nc1cc2ccccc2oc1=O)c1ccccc1,28.7,96.1*,76.3*,25.4
Cc1ccc2c(c1)NCC(C(=O)NCc1ccccc1)O2 (centres undefined),97.6,1.7,2.6,98.4
O=C(N/N=C1/CCc2ccccc21)C1CC1,112.9,-11.1,-13.8,114.1
O=C1CCOc2cc(OCc3ccccc3)ccc21,133.9*,20.5,-21.4,84.5
Cn1c(=O)n(C)c2cc(/C=N/N=C3/NC(=O)C(CC(=O)O)S3)ccc21 (centres undefined),101.9,-3.6,-4.0,106.2
COc1ccc(NC(=O)COc2ccc(/C=N/NC(=O)c3cccnc3)cc2OC)cc1,100.5,2.4,-0.6,99.9
CCOc1ccc(/C=N/Nc2cc(=O)n(C)c(=O)n2C)cc1,105.9,28.1,-6.7,76.2
N#Cc1ccc(NC(=O)COC(=O)CSc2nnc(-c3ccc(Cl)cc3)o2)cc1,101.5,-6.0,-1.7,100.7
O=[N+]([O-])c1nn(-c2ccc3c(c2)OCCO3)n(O)c1=Nc1ccccc1,59.2,90.3*,45.9*,25.3
Cc1nn(C(C)C(=O)NCc2ccccc2Cl)c(=O)c2c1sc1ccccc12 (centres undefined),101.8,-0.4,-2.0,104.2
Cc1ccc(OCc2cnc(Cl)s2)c(C)c1,137.0*,11.0,-44.7,94.7
O=C(CCc1ccccc1)Nc1cc(C(=O)O)cc(C(=O)O)c1,105.2,-2.9,-7.8,105.5
COc1ccccc1NC(=O)COc1ccc(CO)cc1Cl,132.9*,9.6,-34.9,94.5
COc1ccc([N+](=O)[O-])cc1NC(=O)CCSCCc1ccccn1,94.8,1.9,4.8,109.2
C/C(=N\Nc1ccccn1)c1ccc(N2CCOCC2)cc1,141.3*,16.9,-44.7,91.7
CCC(CC)c1nnc(NC(=O)c2cc(-c3ccccc3)nc3ccccc23)s1,100.6,3.1,-0.7,99.3
C/C(=N\O)C(=O)NCCN(C)C,104.3,30.9,-4.9,76.2
CNc1ccc(/C=C(\C#N)c2ccccn2)cc1[N+](=O)[O-],138.8*,3.5,-42.4,99.1
CC12CN3CC(C)(CN(C1)C3c1c[nH]c3ccccc13)C2=O (centres undefined),102.2,8.2,-4.0,96.7
CCC(=O)Nc1ccc(/C(C)=N\NC(=O)c2ccc(C)s2)cc1,99.3,0.3,0.8,100.9
SMILES,STAT1 activator,STAT3 inh,STAT1 blocker,STAT3 activator
COc1ccc2nc(SCc3cccc(C)c3)nc(C)c2c1,129.7*,-6.1,-32.8,104.8
N#C/C(=C\c1ccccc1)c1ccccn1,130.4*,7.6,-32.3,93.8
Cc1ccc2c(c1)Cc1nc3ccccc3nc1-2,43.6,72.2*,60.8*,41.3
CC1CCCCN1CC(=O)Nc1ccccc1Sc1ccccc1 (centres undefined),98.9,-12.7,3.5,108.0
O=C(Nc1ccon1)c1sc2cc(F)ccc2c1Cl,130.8*,-19.2,-35.2,118.8
O=C(O)C(=O)/C(=C\c1ccc([N+](=O)[O-])cc1)c1ccc2ccccc2n1,149.8*,9.2,-57.8,94.2
CC(=O)C1=C(C)OC(N)=C(C#N)C1c1cc2cc(C)c(C)cc2nc1Cl (centres undefined),95.6,-93.6,5.0,178.4*
O=C(COc1ccc(Cl)cc1)NCc1nnc(SCC(=O)Nc2ccccc2F)o1,96.6,12.2,3.0,99.4
COc1c(C)cccc1C(=O)Nc1ccc(N2CCN(S(C)(=O)=O)CC2)cc1,145.1*,5.9,-49.3,97.3
CCS(=O)(=O)Nc1cc(-c2nc3cccnc3s2)ccc1C,135.3*,-71.0,-39.0,162.1*
COc1cc(SC)ccc1C(=O)Nc1ncc(C)s1,15.9,100.5*,89.7*,15.8
O=C(Nc1nccs1)c1sc2cc(Cl)ccc2c1Cl,146.5*,-34.3,-52.2,130.2
Cc1ccc(N=Nc2c(C)[nH]n(C(N)=S)c2=O)cc1,136.6*,-30.2,-41.1,126.3
CC1CN(c2nnc(NC(=O)c3ccccc3)s2)CC(C)O1 (centres undefined),115.9,20.7,-14.9,86.3
Cc1cc(N/N=C/c2c(O)ccc3ccccc23)nc(-c2ccccc2O)n1,98.4,-11.9,1.8,107.6
Nc1ccc2oc(-c3cc(Br)ccc3Cl)nc2c1,96.8,17.2,3.5,91.6
NC(=O)c1ccccc1N/C=C/C(=O)c1ccco1,133.5*,1.5,-36.5,101.4
O=[N+]([O-])c1ccc(N2CCC(O)CC2)nc1,95.7,-4.7,4.8,101.7
CCCCC(=O)Nc1ccccc1C(=O)OCC(=O)c1ccc2c(c1)OCCO2,132.5*,2.8,-35.7,94.2
Cc1nn2c3ccccc3nc2c2ccccc12,114.8,-41.0,-21.0,134.4*
CCOc1ccc(NC2OC(CO)C(O)C(O)C2O)c([N+](=O)[O-])c1 (centres undefined),98.7,4.0,-0.5,99.7
CCN(c1ccccc1)c1ncnc2c1cnn2-c1ccccc1,131.0*,-7.4,-34.2,113.9
CCOC(=O)c1sc2nc(N3CCOCC3)c3c(c2c1N)CC(C(C)C)OC3 (centres undefined),100.0,30.8,-1.0,80.9
O=C(Nc1ccccc1)c1cc(N2CCOCC2)nc2ccccc12,106.1,-16.2,-6.7,114.5
O=C(/C=C/c1c(F)cccc1Cl)Nc1nc2ccccc2[nH]1,130.1*,1.1,-34.2,101.5
SMILES,STAT1 activator,STAT3 inh,STAT1 blocker,STAT3 activator
COc1cccc2c1C(=O)c1c(O)c3c(c(O)c1C2=O)C[C@@](O)(C(C)=O)C[C@@H]3O[C@H]1C[C@H](N)[C@H](O)[C@H](C)O1,364.8*,46.8*,-291.1,60.7
O=c1c2c3c(sc2ncn1/N=C/c1ccncc1)CCCC3,115.7,16.1,-18.6,88.5
Fc1ccc(/C=N/Nc2ccccn2)cc1,117.2,1.3,-19.3,96.8
COc1ccc2nc(-n3c(O)c(C4=c5ccccc5=NC4=O)[nH]c3=S)sc2c1,101.6,4.7,-1.8,92.8
CC12CCC(C(=O)Nc3nc4ccc(Br)cc4s3)(OC1=O)C2(C)C (centres undefined),137.9*,2.9,-44.7,102.5
CCc1cc2c(=O)n(-c3ccc(C)cc3)cnc2s1,138.7*,2.9,-42.1,100.2
Cc1cc(C2=NNC(=NC3CC3)SC2)c(C)n1-c1ccccc1F,20.8,101.8*,88.8*,13.9
CCN1CCN(C(=O)c2ccc(N3CC4CC(C3)c3cccc(=O)n3C4)c([N+](=O)[O-])c2)CC1 (centres undefined),103.2,-2.2,-3.8,108.7
COc1ccc(-c2cc3nc4n(c(=O)c3s2)CCC4)cc1,40.1,92.5*,65.1*,20.3
COc1ccc(NC(=O)c2cc3c(=O)n4ccccc4nc3n2C)c(OC)c1,106.6,20.0,-9.4,87.7
CCCCOCCCNC(=O)c1ccc([N+](=O)[O-])c(C)c1,103.5,10.4,-4.3,92.4
CC(=O)c1sc(NC(=O)c2ccccc2)nc1-c1ccccc1,150.5*,17.3,-56.2,86.6
